ChEMBL document CHEMBL2157901, “Synthesis, biological evaluation and molecular modeling of dihydro-pyrazolyl-thiazolinone derivatives as potential COX-2 inhibitors” (Bioorg Med Chem, 2012)
The source made the active and inactive calls. The rule behind the calls is not given here.

How the values were obtained:
[1] = biological target: Prostaglandin G/H synthase 1 (Homo sapiens, UniProt P23219); experiment: Inhibition of COX-1 by chemiluminescent assay
[2] = Cytotoxicity against LPS-activated mouse RAW264.7 cells after 24 hrs by MTT method; type: cell-based; conditions: LPS-activated RAW264.7 cells
Procedure, shortened: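 MTT assay in RAW264.7 cells grown in DMEM with 5% FBS, penicillin and streptomycin at 37 °C under 5% CO₂. Cells were seeded at 5 × 10⁴ per well and exposed for 24 h to compounds diluted from DMSO stocks (0.1% DMSO final). MTT (4 mg/mL) was added 4 h before the end, then plates were centrifuged and supernatant removed. CC₅₀ is the concentration cutting viability to 50%; mean of three experiments in triplicate.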

[3] = Selectivity index, ratio of IC50 for COX-1 to IC50 for COX-2
Procedure, shortened: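 COX-1 and COX-2 inhibition measured with a chemiluminescent enzyme assay kit. Each IC₅₀ (50% enzyme inhibition) is the mean of two determinations. Selectivity index taken as COX-1 IC₅₀ divided by COX-2 IC₅₀.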

[4] = biological target: T1, Prostaglandin G/H synthase 2 (Homo sapiens, UniProt P35354); experiment: Inhibition of COX-2 by chemiluminescent assay
T1 sequence (P35354 whole entry): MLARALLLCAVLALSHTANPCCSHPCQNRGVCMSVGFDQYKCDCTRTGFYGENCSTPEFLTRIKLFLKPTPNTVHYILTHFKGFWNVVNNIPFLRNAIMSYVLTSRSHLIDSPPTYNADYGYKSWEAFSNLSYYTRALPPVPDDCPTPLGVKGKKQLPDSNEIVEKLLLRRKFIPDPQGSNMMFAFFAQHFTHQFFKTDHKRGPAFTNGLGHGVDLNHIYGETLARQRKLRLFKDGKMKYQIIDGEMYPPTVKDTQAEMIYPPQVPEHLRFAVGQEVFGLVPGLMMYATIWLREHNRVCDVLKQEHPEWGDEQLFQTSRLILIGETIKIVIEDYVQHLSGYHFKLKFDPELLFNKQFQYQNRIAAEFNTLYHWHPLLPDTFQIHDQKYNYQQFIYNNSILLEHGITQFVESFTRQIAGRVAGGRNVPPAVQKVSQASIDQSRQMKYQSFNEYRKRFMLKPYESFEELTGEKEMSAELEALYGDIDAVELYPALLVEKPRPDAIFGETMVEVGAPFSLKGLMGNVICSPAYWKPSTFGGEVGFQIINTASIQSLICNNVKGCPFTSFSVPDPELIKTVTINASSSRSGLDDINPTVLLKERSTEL

[5] = system: RAW264.7; experiment: Inhibition of LPS-induced COX-2 expression in mouse RAW264.7 cells at >1.25 uM by Western blot analysis; type: functional, cell-based

Sequence of Prostaglandin G/H synthase 1 (P23219 whole entry): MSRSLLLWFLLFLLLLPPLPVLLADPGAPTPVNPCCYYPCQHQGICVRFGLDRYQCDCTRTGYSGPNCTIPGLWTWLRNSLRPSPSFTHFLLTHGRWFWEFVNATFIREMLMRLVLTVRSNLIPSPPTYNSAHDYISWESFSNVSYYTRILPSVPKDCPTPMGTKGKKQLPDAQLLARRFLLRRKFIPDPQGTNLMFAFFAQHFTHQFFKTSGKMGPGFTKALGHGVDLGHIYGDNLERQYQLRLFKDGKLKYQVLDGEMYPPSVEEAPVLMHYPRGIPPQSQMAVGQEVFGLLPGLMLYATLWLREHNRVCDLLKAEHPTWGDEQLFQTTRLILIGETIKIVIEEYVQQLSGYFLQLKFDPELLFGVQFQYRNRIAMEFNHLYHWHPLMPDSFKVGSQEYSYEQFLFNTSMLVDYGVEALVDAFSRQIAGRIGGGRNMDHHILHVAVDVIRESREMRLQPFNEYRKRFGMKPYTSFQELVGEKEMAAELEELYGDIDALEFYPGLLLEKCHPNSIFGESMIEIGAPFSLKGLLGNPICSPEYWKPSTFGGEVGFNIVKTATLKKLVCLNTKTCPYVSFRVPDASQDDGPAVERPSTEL

| SMILES | IC50 [1] [µM] | Ratio IC50 [3] | IC50 [4] [µM] | CC50 at 24 h [2] [µM] | inhibition [5] |
| --- | --- | --- | --- | --- | --- |
| Cc1ccc(C2=NN(C3=NC(=O)CS3)C(c3cccc(Cl)c3)C2)cc1C (stereo unspecified) | > 50 | > 9.6 | 5.2 | 178 |  |
| Cc1cccc(C2CC(c3ccc(C)c(C)c3)=NN2C2=NC(=O)CS2)c1 (stereo unspecified) | > 50 | > 18.5 | 2.7 | 237 |  |
| Cc1cccc(C2CC(c3ccc(Cl)c(Cl)c3)=NN2C2=NC(=O)CS2)c1 (stereo unspecified) | > 50 | > 6.9 | 7.2 | 204 |  |
| COc1ccc(C2CC(c3ccc(C)c(C)c3)=NN2C2=NC(=O)CS2)cc1 (stereo unspecified) | > 50 | > 17.2 | 2.9 | 387 |  |
| Cc1ccc(C2=NN(C3=NC(=O)CS3)C(c3ccc(Cl)cc3)C2)cc1C (stereo unspecified) | 48.6 | 10.8 | 4.5 | 226 |  |
| COc1ccc(C2CC(c3ccc(Cl)c(Cl)c3)=NN2C2=NC(=O)CS2)cc1 (stereo unspecified) | > 50 | > 7.4 | 6.8 | 264 |  |
| O=C1CSC(N2N=C(c3ccc(Cl)c(Cl)c3)CC2c2cccc(Cl)c2)=N1 (stereo unspecified) | > 50 | > 3.1 | 16.1 | 165 |  |
| Cc1ccc(C2=NN(C3=NC(=O)CS3)C(c3ccc(Br)cc3)C2)cc1C (stereo unspecified) | > 50 | > 27.8 | 1.8 | 365 |  |

Now from value to compound, other results behind:

| IC50 [1] [µM] | Ratio IC50 [3] | IC50 [4] [µM] | SMILES | CC50 at 24 h [2] [µM] | inhibition [5] |
| --- | --- | --- | --- | --- | --- |
| 37.7 | 3.2 | 11.7 | O=C1CSC(N2N=C(c3ccc(Cl)c(Cl)c3)CC2c2ccc(Cl)cc2)=N1 (stereo unspecified) | 187 |  |
| 40.8 | 6.4 | 6.4 | Cc1ccc(C2=NN(C3=NC(=O)CS3)C(c3ccc(F)cc3)C2)cc1C (stereo unspecified) | 246 |  |
| 44.3 | 9.4 | 4.7 | Cc1ccc(C2CC(c3ccc(Cl)c(Cl)c3)=NN2C2=NC(=O)CS2)cc1 (stereo unspecified) | 279 |  |
| 45.3 | 37.8 | 1.2 | Cc1ccc(C2CC(c3ccc(C)c(C)c3)=NN2C2=NC(=O)CS2)cc1 (stereo unspecified) | 384 |  |
| 47.2 | 7.5 | 6.3 | Cc1ccc(C2=NN(C3=NC(=O)CS3)C(c3ccccc3C)C2)cc1C (stereo unspecified) | 317 |  |
| 34.3 | 1.8 | 19.4 | O=C1CSC(N2N=C(c3ccc(Cl)c(Cl)c3)CC2c2ccc(F)cc2)=N1 (stereo unspecified) | 139 |  |
| 45.6 | 2.8 | 16.3 | Cc1ccccc1C1CC(c2ccc(Cl)c(Cl)c2)=NN1C1=NC(=O)CS1 (stereo unspecified) | 179 |  |
| 44.1 | 6.1 | 7.2 | Cc1ccc(C2=NN(C3=NC(=O)CS3)C(c3ccccc3Cl)C2)cc1C (stereo unspecified) | 227 |  |
| 33.2 | 12.3 | 2.7 | O=C1CSC(N2N=C(c3ccc(Cl)c(Cl)c3)CC2c2ccccc2)=N1 (stereo unspecified) | 295 |  |
| 40.2 | 2.2 | 18.4 | O=C1CSC(N2N=C(c3ccc(Cl)c(Cl)c3)CC2c2ccccc2Cl)=N1 (stereo unspecified) | 143 |  |
| 48.5 | 6.4 | 7.6 | O=C1CSC(N2N=C(c3ccc(Cl)c(Cl)c3)CC2c2ccc(Br)cc2)=N1 (stereo unspecified) | 280 |  |
| 42.4 | 84.8 | 0.5 | Cc1ccc(C2=NN(C3=NC(=O)CS3)C(c3ccccc3)C2)cc1C (stereo unspecified) | > 450 | Active |
